The values that follow come from ChEMBL document CHEMBL4406821, “Novel dual inhibitors targeting CDK4 and VEGFR2 synergistically suppressed cancer progression and angiogenesis” (Eur J Med Chem, 2019).

The target in data set [1] is Mitogen-activated protein kinase kinase kinase 10 (Homo sapiens) (UniProt Q02779). In words: Inhibition of recombinant human MLK2 (1 to 449 residues) at 1 uM using myelin basic protein as substrate incubated for 40 mins in presence of [gamma-33P]-ATP by scintillation counting method relative to control.
The nature of data set [2]: MRT (0 to t) in Sprague-Dawley rat at 10 mg/kg, iv by HPLC-MS analysis. To be noted: in vivo. Type of data set: ADME, organism-based.
For data set [3], the system named is HUVEC. In words: Antiangiogenic activity against HUVEC cells assessed as reduction in tube formation at 20 to 40 nM incubated for 6 hrs by light microscopy. In kind it is functional, cell-based. To be noted: Homo sapiens. The procedure, abridged:
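HUVECs, 4×10⁴ cells/well, were seeded on Matrigel that had been solidified at 37°C for 30 min. Cells were treated with compound or vehicle at 37°C for 6 h. Three random fields were counted and photographed under a light microscope.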

Data set [4] relates to MDA-MB-231. In words: Antiproliferative activity against human MDA-MB-231 cells assessed as reduction in cell viability measured after 72 hrs by CCK8 assay. Type of data set: functional, cell-based. To be noted: MDA-MB-231, 72 h. The procedure, abridged: (§1)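 Cells were seeded at 3×10³ cells/well and exposed to a range of concentrations or vehicle for 72 h. Viability was read by CCK-8 at 450 nm, with DMSO as blank and five replicates per sample. IC50 was calculated from the dose-response.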
For orientation: Formazan colour is commonly taken as a measure of viable cells.

Data set [5] addresses Serine/threonine-protein kinase BRSK2 (Homo sapiens) (UniProt Q8IWQ3). In words: Inhibition of recombinant human BRSK2 (2 to end residues) at 1 uM using KKLNRTLSFAEPG as substrate incubated for 40 mins in presence of [gamma-33P]-ATP by scintillation counting method relative to control. An outline of the steps: (§2)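 Kinase panel profiling at 1 μM performed by Eurofins KinaseProfiler; percent inhibition reported as mean of two independent experiments.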

Data set [6] has as its target Insulin receptor (Homo sapiens) (UniProt P06213). In words: Inhibition of recombinant activated human IR (1005 to 1310 residues) at 1 uM using KKKSPGEYVNIEFG as substrate incubated for 40 mins in presence of [gamma-33P]-ATP by scintillation counting method relative to control. The procedure, abridged:
as §2

The subject of data set [7] is SiHa. In words: Antiproliferative activity against human SiHa cells assessed as reduction in cell viability measured after 72 hrs by CCK8 assay. In kind it is functional, cell-based. The procedure, abridged: as §1
The target of data set [8] is Casein kinase II subunit alpha (Homo sapiens) (UniProt P68400). In words: Inhibition of recombinant full length human CK2alpha1 at 1 uM using RRRDDDSDDD as substrate incubated for 40 mins in presence of [gamma-33P]-ATP by scintillation counting method relative to control. An outline of the steps: as §2
In data set [9] the test system is HUVEC. In words: Antiproliferative activity against HUVEC cells assessed as reduction in cell viability measured after 72 hrs by CCK8 assay. Type of data set: functional, cell-based. To be noted: Homo sapiens. The procedure, abridged: as §1
The target of data set [10] is Ephrin type-B receptor 3 (Homo sapiens) (UniProt P54753). In words: Inhibition of recombinant human EPhB3 (599 to 920 residues) at 1 uM using poly (Glu, Tyr) 4:1 as substrate incubated for 40 mins in presence of [gamma-33P]-ATP by scintillation counting method relative to control.
Data set [11] can be described thus: Toxicity in NOD/SCID BALB/c mouse xenografted with human SiHa cells assessed as effect on blood parameter by measuring RDW at 40 mg/kg, po administered once two days for 4 times by hematology analyzer. Type of data set: organism-based. To be noted: in vivo. A general note: A xenograft is tissue or cells of one species grown in another, often human tumour cells in immunodeficient mice.

In data set [12] the target is Vascular endothelial growth factor receptor 2 (Homo sapiens, UniProt P35968). In words: Inhibition of recombinant human VEGFR2 (790 to end residues) using myelin ba as substrate at 1 uM incubated for 40 mins by [gamma-33P]-ATP based radiometric assay relative to control. The procedure, abridged:
as §2

Data set [13] deals with T47D. In words: Induction of apoptosis in human T47D cells assessed as decrease in Ki67 expression at 20 to 40 nM incubated for 48 hrs by Western blot analysis. In kind it is functional, cell-based. The procedure, abridged:
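Cancer cells were exposed to graded concentrations for 48 h, washed three times in PBS and lysed in RIPA buffer. Immunoblots were probed with anti-Rb, anti-phospho-Rb, anti-Ki67 and anti-Bcl-2, each at 1:1000. β-actin served as loading control.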
On the technique in general: In western blotting, separated proteins are transferred to a membrane and probed.

The subject of data set [14] is HeLa. In words: Antiproliferative activity against human HeLa cells assessed as reduction in cell viability measured after 72 hrs by CCK8 assay. Type of data set: functional, cell-based. An outline of the steps: as §1
Data set [15] can be described thus: Toxicity in NOD/SCID BALB/c mouse xenografted with human SiHa cells assessed as effect on blood parameter by measuring platelet content at 40 mg/kg, po administered once two days for 4 times by hematology analyzer. Type of data set: organism-based. To be noted: in vivo.
Data set [16] in a line: Toxicity in NOD/SCID BALB/c mouse xenografted with human SiHa cells assessed as reduction in body weight at 20 to 40 mg/kg, po administered for 21 days. Type of data set: organism-based. To be noted: in vivo, 504 h.
Data set [17] concerns T47D. In words: Antiproliferative activity against human T47D cells assessed as reduction in cell viability measured after 72 hrs by CCK8 assay. In kind it is functional, cell-based. An outline of the steps:
as §1

Data set [18] concerns the target Serine/threonine-protein kinase VRK1 (Homo sapiens) (UniProt Q99986). In words: Inhibition of recombinant human VRK1 at 1 uM incubated for 40 mins in presence of [gamma-33P]-ATP by scintillation counting method relative to control.
The test system of data set [19] is SiHa. In words: Induction of apoptosis in human SiHa cells assessed as increase in late apoptotic cells at 20 to 40 nM incubated for 48 hrs by annexin V FITC and propidium iodide staining based flow cytometry. In kind it is functional, cell-based. The procedure, abridged:
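Annexin V-FITC/PI double staining with flow-cytometric readout. MDA-MB-231, T-47D, SiHa and HeLa cells were treated with graded concentrations for 48 h. MDA-MB-231 and T-47D were grown in DMEM and SiHa in 1640 medium, each with 10% FBS and 1% penicillin/streptomycin at 37°C under 5% CO2. Early- and late-stage apoptotic fractions were scored.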

The target of data set [20] is Serine/threonine-protein kinase haspin (Homo sapiens) (UniProt Q8TF76). In words: Inhibition of recombinant human Haspin (471 to end residues) at 1 uM using RARTLSFAEPG as substrate incubated for 40 mins in presence of [gamma-33P]-ATP by scintillation counting method relative to control.
The target of data set [21] is Dual specificity mitogen-activated protein kinase kinase 1 (Homo sapiens) (UniProt Q02750). In words: Inhibition of recombinant human full length MEK1 at 1 uM using as unactive MAPK2 substrate incubated for 40 mins in presence of [gamma-33P]-ATP by scintillation counting method relative to control.
Data set [22] concerns Hepatocyte growth factor receptor (Homo sapiens), P08581 [Y1248H]. In words: Inhibition of recombinant human Met Y1248H mutant (974 to end residues) at 1 uM using KKKGQEEEYVFIE as substrate incubated for 40 mins in presence of [gamma-33P]-ATP by scintillation counting method relative to control.
Data set [23] has as its target Serine/threonine-protein kinase Chk1 (Homo sapiens) (UniProt O14757). In words: Inhibition of recombinant full length human CHK1 at 1 uM using KKKVSRSGLYRSP as substrate incubated for 40 mins in presence of [gamma-33P]-ATP by scintillation counting method relative to control. The procedure, abridged: as §2
Data set [24] has as its system T47D. In words: Inhibition of colony formation in human T47D cells at 40 nM incubated for 5 days by crystal violet staining based light microscopy. In kind it is functional, cell-based. The procedure, abridged: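 MDA-MB-231, T-47D, SiHa and HeLa cells seeded at 4×10^3/well and cultured with varying concentrations of drug or vehicle for 5 days. Fixed in 20% methanol, stained with 0.5% crystal violet, photographed under light microscopy. DMEM (T-47D) with 10% FBS, 37°C, 5% CO2.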

The source made the active and inactive calls. The rule behind the calls is not given here.

The term inhibition denotes the relative decrease from the control value, in per cent. As a reminder, the MRT last is a mean duration of stay, worked out from the concentration-time curve. The term IC50 denotes the concentration that inhibits the measured activity by half.

Chain of Vascular endothelial growth factor receptor 2 (P35968 whole entry): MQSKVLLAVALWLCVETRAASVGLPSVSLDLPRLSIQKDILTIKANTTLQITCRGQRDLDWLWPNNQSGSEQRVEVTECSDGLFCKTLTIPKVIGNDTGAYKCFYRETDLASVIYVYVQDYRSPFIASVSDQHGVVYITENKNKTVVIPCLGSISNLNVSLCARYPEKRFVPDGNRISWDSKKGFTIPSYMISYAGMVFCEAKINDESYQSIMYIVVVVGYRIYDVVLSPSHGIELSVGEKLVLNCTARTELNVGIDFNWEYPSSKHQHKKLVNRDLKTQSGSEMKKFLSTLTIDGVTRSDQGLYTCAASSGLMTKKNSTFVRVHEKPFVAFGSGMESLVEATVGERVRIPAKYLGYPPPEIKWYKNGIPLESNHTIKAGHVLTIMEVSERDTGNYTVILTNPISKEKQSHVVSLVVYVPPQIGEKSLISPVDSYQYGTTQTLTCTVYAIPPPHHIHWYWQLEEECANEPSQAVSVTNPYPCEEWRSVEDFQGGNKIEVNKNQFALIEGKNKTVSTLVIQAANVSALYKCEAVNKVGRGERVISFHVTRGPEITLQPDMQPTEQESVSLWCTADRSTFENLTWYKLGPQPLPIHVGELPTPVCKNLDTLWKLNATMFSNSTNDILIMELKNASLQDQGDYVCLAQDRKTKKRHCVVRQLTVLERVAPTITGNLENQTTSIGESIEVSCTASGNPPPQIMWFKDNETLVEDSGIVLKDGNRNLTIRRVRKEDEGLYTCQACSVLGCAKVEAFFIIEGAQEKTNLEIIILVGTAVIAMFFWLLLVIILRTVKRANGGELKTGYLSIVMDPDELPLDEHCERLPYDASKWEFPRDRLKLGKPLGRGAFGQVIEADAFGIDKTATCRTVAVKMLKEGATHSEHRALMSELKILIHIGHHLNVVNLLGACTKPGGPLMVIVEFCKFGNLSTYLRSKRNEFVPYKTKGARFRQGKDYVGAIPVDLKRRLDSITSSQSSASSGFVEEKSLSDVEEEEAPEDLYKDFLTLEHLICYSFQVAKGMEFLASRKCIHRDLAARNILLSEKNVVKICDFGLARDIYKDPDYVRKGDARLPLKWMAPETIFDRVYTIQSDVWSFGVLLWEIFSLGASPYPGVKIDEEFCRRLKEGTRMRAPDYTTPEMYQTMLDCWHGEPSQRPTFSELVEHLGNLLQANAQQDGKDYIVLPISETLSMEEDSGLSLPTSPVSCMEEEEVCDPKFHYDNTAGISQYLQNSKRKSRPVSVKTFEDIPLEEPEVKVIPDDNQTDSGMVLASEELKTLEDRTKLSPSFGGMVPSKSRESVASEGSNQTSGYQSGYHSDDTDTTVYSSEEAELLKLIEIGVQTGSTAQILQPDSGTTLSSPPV
Chain of Serine/threonine-protein kinase haspin (Homo sapiens) (Q8TF76 whole entry): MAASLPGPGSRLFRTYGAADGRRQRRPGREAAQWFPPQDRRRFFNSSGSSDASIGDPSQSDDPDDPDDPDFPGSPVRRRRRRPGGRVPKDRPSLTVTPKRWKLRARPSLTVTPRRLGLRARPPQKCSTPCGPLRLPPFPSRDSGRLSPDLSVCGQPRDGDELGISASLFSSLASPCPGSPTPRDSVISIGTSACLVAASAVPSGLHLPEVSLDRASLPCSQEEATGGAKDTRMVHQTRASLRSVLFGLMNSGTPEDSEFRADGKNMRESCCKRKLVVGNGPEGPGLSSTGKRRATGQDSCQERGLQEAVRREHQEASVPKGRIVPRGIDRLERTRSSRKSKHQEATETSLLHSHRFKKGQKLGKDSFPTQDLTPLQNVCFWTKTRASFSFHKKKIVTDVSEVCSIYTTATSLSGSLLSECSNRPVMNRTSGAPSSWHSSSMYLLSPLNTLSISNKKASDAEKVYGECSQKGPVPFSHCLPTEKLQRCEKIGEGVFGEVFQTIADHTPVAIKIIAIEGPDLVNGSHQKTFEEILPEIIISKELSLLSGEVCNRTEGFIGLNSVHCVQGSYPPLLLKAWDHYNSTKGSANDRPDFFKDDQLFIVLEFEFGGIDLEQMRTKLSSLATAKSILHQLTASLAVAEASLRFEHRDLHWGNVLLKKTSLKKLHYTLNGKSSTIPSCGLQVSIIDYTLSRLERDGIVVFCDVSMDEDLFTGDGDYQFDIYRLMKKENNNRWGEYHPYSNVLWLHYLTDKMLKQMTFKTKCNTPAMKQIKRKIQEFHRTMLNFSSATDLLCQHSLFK
Chain of Serine/threonine-protein kinase VRK1 (Homo sapiens) (Q99986 whole entry): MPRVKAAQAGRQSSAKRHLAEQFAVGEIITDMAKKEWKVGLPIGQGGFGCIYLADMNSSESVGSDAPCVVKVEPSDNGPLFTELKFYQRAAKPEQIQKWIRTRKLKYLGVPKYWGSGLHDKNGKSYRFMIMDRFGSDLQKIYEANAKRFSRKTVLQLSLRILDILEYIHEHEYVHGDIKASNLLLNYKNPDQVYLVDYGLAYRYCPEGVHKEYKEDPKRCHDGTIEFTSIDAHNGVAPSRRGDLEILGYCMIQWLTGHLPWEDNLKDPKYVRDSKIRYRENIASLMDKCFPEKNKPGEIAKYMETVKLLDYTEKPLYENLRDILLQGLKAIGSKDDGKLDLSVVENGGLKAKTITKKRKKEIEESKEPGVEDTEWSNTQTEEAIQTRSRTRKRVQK
Chain of Serine/threonine-protein kinase Chk1 (Homo sapiens) (O14757 whole entry): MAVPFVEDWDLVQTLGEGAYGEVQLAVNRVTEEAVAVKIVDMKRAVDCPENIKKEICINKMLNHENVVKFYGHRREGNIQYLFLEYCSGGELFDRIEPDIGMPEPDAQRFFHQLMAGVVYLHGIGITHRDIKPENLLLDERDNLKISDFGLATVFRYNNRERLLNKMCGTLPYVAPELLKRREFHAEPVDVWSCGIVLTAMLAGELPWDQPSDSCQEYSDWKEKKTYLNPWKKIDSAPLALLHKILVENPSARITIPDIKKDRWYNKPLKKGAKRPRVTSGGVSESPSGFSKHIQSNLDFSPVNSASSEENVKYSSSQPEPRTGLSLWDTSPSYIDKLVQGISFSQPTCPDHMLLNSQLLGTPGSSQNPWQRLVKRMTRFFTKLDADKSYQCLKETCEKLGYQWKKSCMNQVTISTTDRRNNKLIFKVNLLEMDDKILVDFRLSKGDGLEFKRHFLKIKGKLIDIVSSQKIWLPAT
Chain of Serine/threonine-protein kinase BRSK2 (Homo sapiens) (Q8IWQ3 whole entry): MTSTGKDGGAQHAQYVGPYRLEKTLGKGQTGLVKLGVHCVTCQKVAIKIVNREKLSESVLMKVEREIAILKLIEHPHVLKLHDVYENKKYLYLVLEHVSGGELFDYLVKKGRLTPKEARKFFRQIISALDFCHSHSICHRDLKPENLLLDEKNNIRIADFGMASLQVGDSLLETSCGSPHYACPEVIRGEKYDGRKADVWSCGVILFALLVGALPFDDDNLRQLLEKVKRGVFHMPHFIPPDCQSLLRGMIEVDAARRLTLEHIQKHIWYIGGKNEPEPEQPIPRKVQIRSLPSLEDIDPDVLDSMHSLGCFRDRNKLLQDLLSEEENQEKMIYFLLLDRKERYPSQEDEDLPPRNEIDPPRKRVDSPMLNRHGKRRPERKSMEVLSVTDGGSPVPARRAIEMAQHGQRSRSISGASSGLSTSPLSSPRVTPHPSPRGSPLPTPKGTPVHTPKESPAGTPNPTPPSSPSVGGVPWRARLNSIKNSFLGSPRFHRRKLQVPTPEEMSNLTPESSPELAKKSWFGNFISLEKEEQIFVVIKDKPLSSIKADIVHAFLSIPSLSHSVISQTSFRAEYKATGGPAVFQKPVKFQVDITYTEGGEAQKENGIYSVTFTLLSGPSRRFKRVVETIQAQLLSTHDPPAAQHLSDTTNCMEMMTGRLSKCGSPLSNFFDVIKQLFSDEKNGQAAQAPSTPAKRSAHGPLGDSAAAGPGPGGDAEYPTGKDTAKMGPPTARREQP
Chain of Mitogen-activated protein kinase kinase kinase 10 (Homo sapiens) (Q02779 whole entry, looked up, the tested form may be a part): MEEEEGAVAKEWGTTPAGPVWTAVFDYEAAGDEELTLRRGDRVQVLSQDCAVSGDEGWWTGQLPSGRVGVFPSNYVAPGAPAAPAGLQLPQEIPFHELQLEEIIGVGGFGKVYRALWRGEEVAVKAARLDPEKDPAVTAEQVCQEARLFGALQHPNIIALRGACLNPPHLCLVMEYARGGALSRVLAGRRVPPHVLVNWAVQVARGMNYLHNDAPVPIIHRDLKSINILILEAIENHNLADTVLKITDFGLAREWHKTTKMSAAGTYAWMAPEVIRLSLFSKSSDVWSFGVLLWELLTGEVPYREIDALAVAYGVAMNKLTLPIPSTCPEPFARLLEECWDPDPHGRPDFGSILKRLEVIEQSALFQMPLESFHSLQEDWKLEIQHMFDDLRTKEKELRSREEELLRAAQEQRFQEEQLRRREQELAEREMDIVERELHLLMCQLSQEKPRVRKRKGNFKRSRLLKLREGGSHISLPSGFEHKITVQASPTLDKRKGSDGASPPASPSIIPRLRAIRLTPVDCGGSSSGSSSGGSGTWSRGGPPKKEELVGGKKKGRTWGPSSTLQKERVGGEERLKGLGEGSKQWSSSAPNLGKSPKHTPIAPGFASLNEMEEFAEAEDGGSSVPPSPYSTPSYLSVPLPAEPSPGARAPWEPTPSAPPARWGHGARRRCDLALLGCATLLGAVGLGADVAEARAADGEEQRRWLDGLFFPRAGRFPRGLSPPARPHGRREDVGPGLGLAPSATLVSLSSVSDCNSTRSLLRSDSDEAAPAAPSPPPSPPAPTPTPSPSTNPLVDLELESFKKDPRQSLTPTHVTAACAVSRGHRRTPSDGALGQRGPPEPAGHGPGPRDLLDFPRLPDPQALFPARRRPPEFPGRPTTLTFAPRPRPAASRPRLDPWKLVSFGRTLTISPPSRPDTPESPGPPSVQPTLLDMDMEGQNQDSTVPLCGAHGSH

With `Cc1ccc(NC(=O)C2(C(=O)Nc3ccc(Nc4ncc(F)c(-c5cc(F)c6nc(C)n(C(C)C)c6c5)n4)cc3)CC2)cc1`, the inhibition in data set [1] came to 2%; in data set [5], 54%; in data set [6], 27%; in data set [8], 36%; in [10], 2%; in data set [12], 95%. In addition, the inhibition is 9% in data set [18]; 22% in [20]; 7% in data set [21]; 40% in data set [22]; 28% in data set [23]. The MRT last in data set [2] came out at 2 h. Besides, the inhibition entry in [3] was “Active”. Also, the half-inhibitory concentration (IC50) in [4] is 0.038 µM; in data set [7], 0.05 µM; in data set [9] it was 0.036 µM; in data set [14] it was 0.0715 to 0.072 µM; in data set [17] it was 0.016 to 0.0164 µM. The Activity result in data set [11] was “Non-Toxic”; in [15] it was “Non-Toxic”; in data set [16] it was “Toxic”. The outcome in [13] and in [19] was Active.

On to `COc1cc2nccc(Oc3ccc(NC(=O)C4(C(=O)Nc5ccc(F)cc5)CC4)cc3)c2cc1OC` [CABOZANTINIB], for which the inhibition result in [3] and in [24] was “Active” throughout. Besides, the 50% inhibitory concentration (IC50) is 5.08 µM in [4]; 7.94 µM in data set [7]; 7.67 µM in data set [9]; > 10 µM in data set [14]; 4.79 µM in data set [17]. Moreover, in [12], the inhibition turned out to be 101%.
